How the values were obtained:
[1] = system: human hepatoma cancer cell line (HepG2); test: cells; assay type: cell-based; details: HepG2, 72 h, read-out: IC50, anti-proliferative activity
[2] = molecular target: T1, α-Mannosidase (α-Man) (Canavalia ensiformis, UniProt C0HJB3); test: SPR interaction analysis between compounds and immobilised α-Man; assay type: binding, Canavalia ensiformis (Jack bean); details: for Kd: KD (equilibrium dissociation constant), kinetic analysis, SPR, 25 °C, 1:1 Langmuir binding model; for kon: read-out: ka (association rate constant); for koff: read-out: kd (dissociation rate constant)
T1 sequence (C0HJB3 1-562 limits assumed): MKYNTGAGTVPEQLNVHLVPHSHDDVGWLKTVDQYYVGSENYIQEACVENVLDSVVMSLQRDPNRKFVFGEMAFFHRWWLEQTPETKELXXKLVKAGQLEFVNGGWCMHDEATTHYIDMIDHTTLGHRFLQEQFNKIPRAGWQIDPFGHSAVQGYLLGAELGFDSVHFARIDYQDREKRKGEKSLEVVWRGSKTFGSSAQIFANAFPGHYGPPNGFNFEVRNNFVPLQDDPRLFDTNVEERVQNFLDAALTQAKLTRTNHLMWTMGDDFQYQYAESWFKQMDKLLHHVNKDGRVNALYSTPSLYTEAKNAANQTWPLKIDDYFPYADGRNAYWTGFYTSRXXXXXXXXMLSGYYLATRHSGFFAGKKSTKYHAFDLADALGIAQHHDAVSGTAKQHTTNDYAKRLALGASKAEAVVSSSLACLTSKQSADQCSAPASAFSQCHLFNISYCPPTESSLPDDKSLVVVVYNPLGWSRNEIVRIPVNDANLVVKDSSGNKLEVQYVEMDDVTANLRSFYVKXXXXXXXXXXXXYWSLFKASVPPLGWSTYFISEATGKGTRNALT
T1 sequence (C0HJB3 563-981 partner limits assumed): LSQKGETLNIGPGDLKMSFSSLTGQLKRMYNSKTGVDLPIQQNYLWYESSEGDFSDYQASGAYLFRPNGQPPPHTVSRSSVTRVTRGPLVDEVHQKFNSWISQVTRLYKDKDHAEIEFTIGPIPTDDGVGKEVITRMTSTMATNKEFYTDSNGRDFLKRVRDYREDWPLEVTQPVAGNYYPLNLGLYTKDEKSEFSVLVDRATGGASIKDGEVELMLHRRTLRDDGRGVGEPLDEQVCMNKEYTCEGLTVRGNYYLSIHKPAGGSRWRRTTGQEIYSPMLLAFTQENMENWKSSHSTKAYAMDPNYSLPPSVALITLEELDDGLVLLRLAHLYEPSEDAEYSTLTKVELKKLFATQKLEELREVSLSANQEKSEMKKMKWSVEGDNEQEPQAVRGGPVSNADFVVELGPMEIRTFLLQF
Summary of the method: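 The α-Man chip was referenced against an enzyme-free channel. Each test compound was run at six concentrations in a twofold series, injected in parallel at 25 μL/min and 25 °C, with 12 min association and 20 min dissociation. A 4.0–6.0% DMSO calibration curve was applied. Runs were done in triplicate. ka, kd and KD came from a global 1:1 Langmuir fit; equilibrium constants came from steady-state analysis.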

[3] = system: human breast cancer cell line (MCF7); test: cells; assay type: cell-based; details: MCF7, 72 h, read-out: IC50, anti-proliferative activity
[4] = system: human lung cancer cell line (HCC827); test: cells; assay type: cell-based; details: HCC827, 72 h, read-out: IC50, anti-proliferative activity
[5] = system: mouse fibroblast cells (L929); test: CCK-8 toxicity on normal cells, L929; assay type: cell-based; details: L929, under the condition of keeping 90% cell viability
[6] = molecular target: T1, α-Mannosidase (α-Man); test: SPR bioactivity assessment: binding ability; design: species or system Canavalia ensiformis (Jack bean); details: swainsonine standard solution, PBST running buffer
Summary of the method: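 Jack bean α-Man was amine-coupled onto the GLH chip binding channel after sulfo-NHS/EDC activation. Coupling was at 20 μg/mL in 10 mmol/L sodium acetate, pH 4, at 25 μL/min for 360 s, followed by ethanolamine blocking. A reference channel was activated and blocked without enzyme. A positive-control inhibitor standard was injected, with PBST (10 mmol/L Na3PO4, 150 mmol/L NaCl, 0.005% Tween 20, pH 7.4) as the blank. The response was followed during association.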

SMILES	IC50 [1] [µM]	Kd [2] [µM]	kon [2] [M⁻¹ s⁻¹]	koff [2] [s⁻¹]	IC50 [3] [µM]	IC50 [4] [µM]	safe dose [5] [µmol/L]	response signal during association [6] [RU]
O=c1c2ccccc2nc2n1CCC2 [Compound 3, Deoxyvasicinone]	5.7	47.3	73.3	0.00347	7.21	0.75	20	
O[C@H]1[C@H]2[C@H](O)CCCN2C[C@H]1O [swainsonine, Swainsonine]								20
O=Cc1ccc(O)cc1 [Compound 1, p-Hydroxybenzaldehyde]		1370	1.54	0.00211				
COc1cc(C=O)cc(OC)c1O [Compound 2, 3,5-Dimethoxy-4-hydroxy-benzaldehyde]		347	12	0.00418				
COc1cc2ncnc(Nc3ccc(F)c(Cl)c3)c2cc1OCCCN1CCOCC1 [Gefitinib, reference compound]							40	

Source: PMC10230635 (Chinese Herbal Medicines, 2022)
